Results published in PMC6172068 (Cancer Science, 2018).

Assay: Safety and tolerability
Type: in vivo, Japanese patients
Conditions: for Stomatitis / Subdural hematoma / Syncope / Thrombocytopenia / Tumor-associated fever / Vomiting / Anemia / Bone pain / Constipation / Corneal erosion / Cough / Diarrhea / Disseminated intravascular coagulation / Dysesthesia / Dysgeusia / ECG prolonged QT interval / Elevated ALT / Elevated AST / Elevated blood creatine phosphokinase / Elevated blood lactate dehydrogenase / Elevated liver enzymes (ALT, AST, and alkaline phosphatase) / Epistaxis / Febrile neutropenia / Headache / Hematoma / Hypertension / Hypokalemia / Hypotension / Hypoxia / Increased amylase / Insomnia / Lung infection / Nausea / Pleural effusion / Pneumonia / Pyrexia / Rash / Renal impairment / Sepsis / Somnolence: N = 24
Outline: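 In this open-label study, once-daily oral dosing escalated 20–300 mg/d by Bayesian continual reassessment. DLTs were judged from Cycles 0 and 1, and MTD/RD came from the posterior mean DLT rate plus investigator assessment. Treatment-emergent AEs were graded by NCI-CTCAE v4.0 for seriousness, duration and relatedness. The safety analysis set comprised all patients given ≥1 dose.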

In the case of `CCc1nc(C(N)=O)c(Nc2ccc(N3CCC(N4CCN(C)CC4)CC3)c(OC)c2)nc1NC1CCOCC1` [gilteritinib], the Stomatitis (Grade 1-2) is reported as 5 (20.8%) n (%), the Subdural hematoma (Grade 1-2) is reported as 1 (4.2%) n (%) and the Syncope (Grade 1-2) is reported as 0 n (%). For the same molecule, the Thrombocytopenia (Grade 1-2) was 0 n (%), the Tumor-associated fever (Grade 1-2) was 2 (8.3%) n (%) and the Vomiting (Grade 1-2) was 2 (8.3%) n (%). For the same molecule, the Anemia (Grade 3) was 2 (8.3%) n (%), the Bone pain (Grade 3) was 1 (4.2%) n (%) and the Constipation (Grade 3) was 0 n (%). The Corneal erosion (Grade 3) was 0 n (%), the Cough (Grade 3) was 0 n (%) and the Diarrhea (Grade 3) was 1 (4.2%) n (%). The Disseminated intravascular coagulation (Grade 3) was 3 (12.5%) n (%), the Dysesthesia (Grade 3) was 0 n (%) and the Dysgeusia (Grade 3) was 0 n (%). The “ECG prolonged QT interval” value (Grade 3) was 1 (4.2%) n (%), the “Elevated ALT” value (Grade 3) was 0 n (%) and the “Elevated AST” value (Grade 3) was 0 n (%). The “Elevated blood creatine phosphokinase” value (Grade 3) was 2 (8.3%) n (%), the “Elevated blood lactate dehydrogenase” value (Grade 3) was 1 (4.2%) n (%) and the “Elevated liver enzymes (ALT, AST, and alkaline phosphatase)” value (Grade 3) was 0 n (%). The Epistaxis (Grade 3) was 0 n (%), the Febrile neutropenia (Grade 3) was 3 (12.5%) n (%) and the Headache (Grade 3) was 0 n (%). For the same molecule, the Hematoma (Grade 3) was 0 n (%), the Hypertension (Grade 3) was 0 n (%) and the Hypokalemia (Grade 3) was 1 (4.2%) n (%). For the same molecule, the Hypotension (Grade 3) was 0 n (%), the Hypoxia (Grade 3) was 0 n (%) and the Increased amylase (Grade 3) was 1 (4.2%) n (%). For the same molecule, the Insomnia (Grade 3) was 0 n (%), the Lung infection (Grade 3) was 1 (4.2%) n (%) and the Nausea (Grade 3) was 0 n (%). The Pleural effusion (Grade 3) was 0 n (%), the Pneumonia (Grade 3) was 3 (12.5%) n (%) and the Pyrexia (Grade 3) was 0 n (%). The Rash (Grade 3) was 0 n (%), the Renal impairment (Grade 3) was 0 n (%) and the Sepsis (Grade 3) was 1 (4.2%) n (%). For the same molecule, the Somnolence (Grade 3) was 0 n (%), the Stomatitis (Grade 3) was 0 n (%) and the Subdural hematoma (Grade 3) was 0 n (%). The Syncope (Grade 3) was 2 (8.3%) n (%), the Thrombocytopenia (Grade 3) was 2 (8.3%) n (%) and the Tumor-associated fever (Grade 3) was 0 n (%). For the same molecule, the Vomiting (Grade 3) was 0 n (%), the Anemia (Grade 4) was 0 n (%) and the Bone pain (Grade 4) was 0 n (%). The Constipation (Grade 4) was 0 n (%), the Corneal erosion (Grade 4) was 0 n (%) and the Cough (Grade 4) was 0 n (%). The Diarrhea (Grade 4) was 0 n (%), the Disseminated intravascular coagulation (Grade 4) was 0 n (%) and the Dysesthesia (Grade 4) was 0 n (%). The Dysgeusia (Grade 4) was 0 n (%), the “ECG prolonged QT interval” value (Grade 4) was 0 n (%) and the “Elevated ALT” value (Grade 4) was 0 n (%). For the same molecule, the “Elevated AST” value (Grade 4) was 0 n (%), the “Elevated blood creatine phosphokinase” value (Grade 4) was 1 (4.2%) n (%) and the “Elevated blood lactate dehydrogenase” value (Grade 4) was 0 n (%). For the same molecule, the “Elevated liver enzymes (ALT, AST, and alkaline phosphatase)” value (Grade 4) was 0 n (%), the Epistaxis (Grade 4) was 0 n (%) and the Febrile neutropenia (Grade 4) was 0 n (%). For the same molecule, the Headache (Grade 4) was 0 n (%), the Hematoma (Grade 4) was 0 n (%) and the Hypertension (Grade 4) was 0 n (%). The Hypokalemia (Grade 4) was 0 n (%), the Hypotension (Grade 4) was 0 n (%) and the Hypoxia (Grade 4) was 0 n (%). For the same molecule, the Increased amylase (Grade 4) was 0 n (%), the Insomnia (Grade 4) was 0 n (%) and the Lung infection (Grade 4) was 0 n (%). For the same molecule, the Nausea (Grade 4) was 0 n (%), the Pleural effusion (Grade 4) was 0 n (%) and the Pneumonia (Grade 4) was 0 n (%). The Pyrexia (Grade 4) was 0 n (%), the Rash (Grade 4) was 0 n (%) and the Renal impairment (Grade 4) was 0 n (%). For the same molecule, the Sepsis (Grade 4) was 0 n (%), the Somnolence (Grade 4) was 0 n (%) and the Stomatitis (Grade 4) was 0 n (%). The Subdural hematoma (Grade 4) was 0 n (%), the Syncope (Grade 4) was 0 n (%) and the Thrombocytopenia (Grade 4) was 2 (8.3%) n (%). For the same molecule, the Tumor-associated fever (Grade 4) was 0 n (%), the Vomiting (Grade 4) was 0 n (%) and the Anemia (Grade 5) was 0 n (%). The Bone pain (Grade 5) was 0 n (%), the Constipation (Grade 5) was 0 n (%) and the Corneal erosion (Grade 5) was 0 n (%). The Cough (Grade 5) was 0 n (%), the Diarrhea (Grade 5) was 0 n (%) and the Disseminated intravascular coagulation (Grade 5) was 0 n (%). For the same molecule, the Dysesthesia (Grade 5) was 0 n (%), the Dysgeusia (Grade 5) was 0 n (%) and the “ECG prolonged QT interval” value (Grade 5) was 0 n (%). The “Elevated ALT” value (Grade 5) was 0 n (%), the “Elevated AST” value (Grade 5) was 0 n (%) and the “Elevated blood creatine phosphokinase” value (Grade 5) was 0 n (%). For the same molecule, the “Elevated blood lactate dehydrogenase” value (Grade 5) was 0 n (%), the “Elevated liver enzymes (ALT, AST, and alkaline phosphatase)” value (Grade 5) was 0 n (%) and the Epistaxis (Grade 5) was 0 n (%). The Febrile neutropenia (Grade 5) was 0 n (%), the Headache (Grade 5) was 0 n (%) and the Hematoma (Grade 5) was 0 n (%). The Hypertension (Grade 5) was 0 n (%), the Hypokalemia (Grade 5) was 0 n (%) and the Hypotension (Grade 5) was 0 n (%). For the same molecule, the Hypoxia (Grade 5) was 0 n (%), the Increased amylase (Grade 5) was 0 n (%) and the Insomnia (Grade 5) was 0 n (%). The Lung infection (Grade 5) was 0 n (%), the Nausea (Grade 5) was 0 n (%) and the Pleural effusion (Grade 5) was 0 n (%). The Pneumonia (Grade 5) was 0 n (%), the Pyrexia (Grade 5) was 0 n (%) and the Rash (Grade 5) was 0 n (%). The Renal impairment (Grade 5) was 0 n (%), the Sepsis (Grade 5) was 0 n (%) and the Somnolence (Grade 5) was 0 n (%). The Stomatitis (Grade 5) was 0 n (%), the Subdural hematoma (Grade 5) was 1 (4.2%) n (%) and the Syncope (Grade 5) was 0 n (%). For the same molecule, the Thrombocytopenia (Grade 5) was 0 n (%), the Tumor-associated fever (Grade 5) was 0 n (%) and the Vomiting (Grade 5) was 0 n (%). The “patients who experienced at least 1 AE” value (SAF, all doses) was 24 patients, the “patients with AEs resulting in permanent discontinuation of gilteritinib” value (all doses, 6 of 24 patients) was 25% and the “patients with serious AEs” value (all doses, 7 of 24 patients) was 29.2%. For the same molecule, the “patients with drug-related grade ≥3 AEs” value (all doses, 9 patients) was 37.5%, the “Drug-related AE: pyrexia” value (all doses, n = 3/24) was 12.5% and the “grade ≥3 AE: disseminated intravascular coagulation” value (all doses, n = 3/24) was 12.5%. For the same molecule, the “grade ≥3 AE: elevated blood creatine phosphokinase” value (all doses, n = 3/24) was 12.5%, the “grade ≥3 AE: febrile neutropenia” value (all doses, n = 3/24) was 12.5% and the “grade ≥3 AE: pneumonia” value (all doses, n = 3/24) was 12.5%. For the same molecule, the “Drug-related AE: diarrhea” value (all doses, n = 4/24) was 16.7%, the “Drug-related AE: hypertension” value (all doses, n = 4/24) was 16.7% and the “Drug-related AE: stomatitis” value (all doses, n = 4/24) was 16.7%. For the same molecule, the “Drug-related AE: thrombocytopenia” value (all doses, n = 4/24) was 16.7%, the “grade ≥3 AE: thrombocytopenia” value (all doses, n = 4/24) was 16.7% and the “Drug-related AE: renal impairment” value (all doses, n = 5/24) was 20.8%. The “Drug-related AE: elevated blood lactate dehydrogenase” value (all doses, n = 6/24) was 25%, the “Drug-related AE: elevated blood creatine phosphokinase” value (all doses, n = 7/24) was 29.2% and the “Drug-related AE: elevated liver enzyme levels” value (all doses, n = 8/24) was 33.3%. For the same molecule, the “patients with grade ≥3 AEs” value (all doses, n = 16/24) was 66.7%, the “patients with at least 1 treatment-related AE” value (all doses, n = 22/24) was 91.7% and the “AE: febrile neutropenia” value (any grade, all doses, n = 5/24) was 20.8%. For the same molecule, the “AE: hypertension” value (any grade, all doses, n = 5/24) was 20.8%, the “AE: renal impairment” value (any grade, all doses, n = 5/24) was 20.8% and the “AE: stomatitis” value (any grade, all doses, n = 5/24) was 20.8%. For the same molecule, the “AE: diarrhea” value (any grade, all doses, n = 7/24) was 29.2%, the “AE: pyrexia” value (any grade, all doses, n = 7/24) was 29.2% and the “AE: elevated blood lactate dehydrogenase” value (any grade, all doses, n = 8/24) was 33.3%. The “AE: elevated blood creatine phosphokinase” value (any grade, all doses, n = 9/24) was 37.5%, the “AE: elevated liver enzymes (ALT, AST, alkaline phosphatase)” value (any grade, all doses, n = 9/24) was 37.5% and the “drug-related AE leading to treatment discontinuation: pneumonia” value (n = 2/24) was 8.3%. For the same molecule, the “drug-related grade ≥3 AE: pneumonia” value (n = 2, 40 and 300 mg/d) was 8.3%, the “drug-related grade ≥3 AE: anemia” value (n = 2, 200 and 300 mg/d) was 8.3% and the “drug-related grade ≥3 AE: febrile neutropenia” value (n = 2, 200 and 300 mg/d) was 8.3%. For the same molecule, the “drug-related grade ≥3 AE: increased blood creatine phosphokinase” value (n = 3, 200 and 300 mg/d) was 12.5%, the “drug-related grade ≥3 AE: thrombocytopenia” value (n = 4, 200 and 300 mg/d) was 16.7% and the “patients who experienced DLTs during Cycle 0 and Cycle 1” value (of the 24 patients in the SAF) was 3 patients. The “maximum tolerated dose (MTD)” value (once-daily oral, Bayesian CRM and investigator opinion) was 200 mg/day and the “recommended dose (RD)” value (once-daily oral, for subsequent studies) was 120 mg/day.
